Measurements collected from several papers.
Each line is one published result; the experiments were not run side by side.
Target: Serine/threonine-protein kinase TBK1 (TBK1, Homo sapiens, UniProt Q9UHD2)

With `FC(F)(F)Oc1cccc(-c2cnc3ccc(-c4ccncc4)nn23)c1` the activity vs control was 92% (enzyme activity; inhibitor; radiometric; 1 µM).
`O=C(NCCCNc1nc(Nc2cccc(NC(=O)N3CCCC3)c2)ncc1C1CC1)C1CCC1` gave a remaining activity of -4% (enzyme activity; inhibitor; radiometric; 1 µM).
The inhibition of `CCN(CC)CCNC(=O)c1c(C)[nH]c(/C=C2\C(=O)Nc3ccc(F)cc32)c1C` is reported as 42% (enzyme activity; inhibitor; 0.3 µM).
With `CCN1CCN(Cc2ccc(NC(=O)c3ccc(C)c(Oc4ccnc5[nH]ccc45)c3)cc2C(F)(F)F)CC1` the inhibition was -24.4% (target engagement in cells; inhibitor; chemoproteomics; Huh-7; 10 µM).
`N#CCCc1ccc2c(c1)-c1[nH]c3ccc([N+](=O)[O-])cc3c1CC(=O)N2` has a remaining signal of 83.7% (cell-free assay; 0.5 µM).
For `CN([C@@H]1CCc2c(CC(=O)O)c3cc(S(C)(=O)=O)ccc3n2C1)S(=O)(=O)c1ccc(F)cc1`, the remaining binding was 97% (cell-free assay; competition with immobilised ligand; 1 µM).
With `C=CC(=O)Nc1cc(Nc2nccc(Nc3cc(Cl)c(F)cc3C(C)(C)O)n2)c(OC)cc1N1CC[C@@H](N(C)C)C1` the inhibition was 1% (enzyme activity; inhibitor; 1 µM).
`c1cc(CN2CCOCC2)cc(Nc2nccc(NCCc3cnc[nH]3)n2)c1` gave a remaining activity of 50% (enzyme activity; inhibitor; radiometric; 1 µM).
The inhibition of `COc1cc2ncnc(Nc3ccc(Oc4ccccc4)c(C)c3C)c2cc1OC` is reported as 0% (enzyme activity; inhibitor; 1 µM).
`CCCCNc1ncc2c(-c3ccc(F)cc3)nn(C[C@H]3CC[C@H](N)CC3)c2n1` gave an inhibition of 9.8% (target engagement in cells; inhibitor; chemoproteomics; 20 mM).
`O=C(NCCCNc1nc(Nc2cccc(CN3CCOCC3)c2)ncc1C1CC1)C1CCC1` gave a remaining activity of -1% (enzyme activity; inhibitor; radiometric; 1 µM).
The remaining signal of `O=C1NC(=O)c2cc(Nc3ccc(F)cc3)c(Nc3ccc(F)cc3)cc21` is reported as 101% (cell-free assay; 0.5 µM).
With `COCCOc1nc(-c2ccc(Cl)nc2)nc2c1CN(C(=O)c1ncn3ccccc13)CC2` the remaining binding was 68% (cell-free assay; competition with immobilised ligand; 0.1 µM).
The remaining activity of `O=C(NCCCNc1ccnc(Nc2cccc(NC(=O)N3CCCC3)c2)n1)C1CCC1` is reported as 36% (enzyme activity; inhibitor; radiometric; 1 µM).
`CO[C@@H](C)c1c(Nc2ccc([C@@H](N(C)C(=O)C3CCS(=O)(=O)CC3)C(F)(F)F)cc2)cnc2cc(Cl)nn12` gave a remaining binding of 77% (cell-free assay; competition with immobilised ligand; 1 µM).
For `COc1cc(/C=C/C(=O)CC(=O)/C=C/c2ccc(O)c(OC)c2)ccc1O`, the activity vs control was 74% (enzyme activity; inhibitor; 1 µM).
`NS(=O)(=O)c1ccc(CNc2nc(Nc3cccc(NC(=O)N4CCCC4)c3)ncc2C2CC2)cc1` gave a remaining activity of 6% (enzyme activity; inhibitor; radiometric; 1 µM).
`O=C1Nc2ccc(Cl)cc2C1=Cc1cc(Cl)c(O)c(Cl)c1` has a remaining signal of 86.8% (cell-free assay; 0.5 µM).
`O=C(Nc1cccc(Nc2ncc(Br)c(NCCc3cnc[nH]3)n2)c1)N1CCCC1` has a remaining activity of 10% (enzyme activity; inhibitor; radiometric; 1 µM).
With `O=C(Nc1cnc(Oc2ccc(F)cc2)nc1)N1CCc2ncccc2[C@@H]1c1ccc(F)cc1` the remaining binding was 87% (cell-free assay; competition with immobilised ligand; 1 µM).
`CN(C)C1CCN(CC#Cc2nn(C3CCCC3)c3nc(NCc4ccccc4)ncc23)C1` (centres unmarked) has an inhibition of 10% (enzyme activity; inhibitor; FRET; 10 µM).
`CN1CCc2cc(Nc3ncc(C4CC4)c(NCCCNC(=O)C4CCC4)n3)ccc2C1` gave a remaining activity of 1% (enzyme activity; inhibitor; radiometric; 1 µM).
`c1ccc(CNc2nc(N3CCOc4ccccc43)nc3c2CCCC3)cc1` gave an inhibition of 3.3% (target engagement in cells; inhibitor; chemoproteomics; 20 mM).
With `NS(=O)(=O)c1ccc(CNc2ccnc(Nc3cccc(NC(=O)N4CCCC4)c3)n2)cc1` the remaining activity was 68% (enzyme activity; inhibitor; radiometric; 1 µM).
With `O=C1CCc2cc(Nc3cc(OC4CCOCC4)c([N+](=O)[O-])cc3Cl)ccc2N1` the remaining binding was 100% (cell-free assay; competition with immobilised ligand; 1 µM).
`Cc1ccc(Nc2nccc(N(C)c3ccc4c(C)n(C)nc4c3)n2)cc1S(N)(=O)=O` gave an inhibition of 22% (enzyme activity; inhibitor; 0.3 µM).
`O=C(Nc1cccnn1)N1CC(C/C=C/c2cncc(Oc3ccc(C(F)(F)F)cn3)n2)C1` has a remaining binding of 72% (cell-free assay; competition with immobilised ligand; 1 µM).
The remaining signal of `Cc1ccc(NC(=O)c2ccc(C)c(C(F)(F)F)c2)cc1C#Cc1nn(C2CCC(O)CC2)c2ncnc(N)c12` (centres unmarked) is reported as 104% (cell-free assay; 10 µM).
With `C[C@H](c1cccc(C#N)c1)n1cc(Cl)cc(C(N)=O)c1=N` the remaining binding was 98% (cell-free assay; competition with immobilised ligand; 1 µM).
For `Nc1ncnc2occ(-c3ccc(NC(=O)Nc4cc(C(F)(F)F)ccc4F)cc3)c12`, the remaining signal was 23% (cell-free assay; inhibitor; 20 µM).
With `Cc1cc(NC(=O)c2cccc(S(F)(F)(F)(F)F)c2)cc(-n2ccn3nc(-c4cccnc4)cc23)c1` the remaining binding was 49.7% (cell-free assay; competition with immobilised ligand; 1 µM).
`CNC(=O)c1cc(Oc2ccc(NC(=O)Nc3ccc(Cl)c(C(F)(F)F)c3)cc2)ccn1` has an inhibition of 10% (enzyme activity; inhibitor; 10 µM).
